Assay results as given in paper PMC4059944 (Nature, 2014).
Where “and” joins values, the source holds several entries; their conditions need not be identical. Equal entries are not always repeated. Ends that are not written are not given here.

B1: GINSPsf1ΔC (Strep III-tagged, for electron microscopy) (complex)
chain 1: MGYYDIDDVLADGTEFPCKFQYDIPGLGYLENNPGRPITKNTKLSLPLWLARILAIVGGDEALVDEEPVPFVELLPPDMFSTKVMNAIKTDPVALDLHSINSHFFSLAIKWIMLFSEKELANVVSELLLQRAQELNHHASSLSIDLNADSTGKNSANTNIATSTFLLKLEEMEKEIYKKSHESYKDTKRWMFKK
chain 2: MYGDLGNKLVLEAKRTKQLYARSNQDVNLPMYHEDIIRNILKEVSNLRKNTEYLKEQQQLGMLDDKVAKCQYFVTLLCMERNKRCLLAYQRLRTDILDSMAWNNNGLDLMSSITFSQQDTNNLSHQEQEYLKEYCDLITDLKSGDLVDIDLSGSLVPPSDVFID
chain 3: MSLPAHLQQTFSPEEIQFIVENEPIKIFPRITTRQKIRGDDRGTGNHTRWQLITTDDKALNNMVAMRSTEVVLWIALLLKQQSKCSIVAPQWLTTKELDRKIQYEKTHPDRFSELPWNWLVLARILFNKAKDDFHDPIHELRGKIQDLREIRQIKVLKGLKYLNESHLQLDNLSLLEINELRPFITEIMDKLREIHTASLTAGTENDEEEFNI
chain 4: MDINIDDILAELDKETTAVDSTKITQGSSSTTHRDANTIVGSSLDLNDKTQIYVSPQQDFSDLMKSWKNERCSPELLPYPHQLMKRLLNRISMQSQLIENISMGFLDMQNASNANPPMPNESKLPLLCMETELERLKFVIRSYIRCRLSKIDKFSLYLRQLNEDENSLISLTDLLSKDEIKYHDTHSLIWLKLVNDSILKYMPEELQAINDTEGSVNMIDEPDWNKFVFIHVNGPPDGKWNEDPLLQENEFGKPCYTVTIPDLKEEVELTIGSIYVMRYEVIRDLLRDDKVALI
B2: Ctf4CTD (yeast Ctf4 amino acids 471 to 927) (domain or fragment)
chain: TGKFRYMPFSPAGTPFGFTDRRYLTMNEVGYVSTVKNSEQYSITVSFFDVGRFREYHFEDLFGYDLCFLNEKGTLFGQSKTGQIQYRPHDSIHSNWTKIIPLQAGERITSVAATPVRVIVGTSLGYFRSFNQFGVPFAVEKTSPIVALTAQNYRVFSVHYSQFHGLSYSLSELGTSSKRYYKRECPLPMSLPNINSDMKKDANLDYYNFNPMGIKSLFFSSYGDPCIFGSDNTLLLLSKWRSPEESKWLPILDSNMEIWKMSGGKETTDIHVWPLALAYDTLNCILVKGKHIWPEFPLPLPSEMEIRMPVFVKSKLLEENKAILNKKNEIGADTEAEEGEEDKEIQIPVSMAAEEEYLRSKVLSELLTDTLENDGEMYGNENEVLAALNGAYDKALLRLFASACSDQNVEKALSLAHELKQDRALTAAVKISERAELPSLVKKINNIREARYEQQLK

Legend:
[1] = tested on: Ctf4CTD; assay: Analytical gel filtration of Ctf4CTD - GINS; assay type: binding, yeast (S. cerevisiae); settings: Superdex S200, 20 mM HEPES pH 7.2, 140 mM KCl, full-length or N-terminally truncated Sld5
[2] = target: T1, Ctf4 N-terminal deletion (Ctf4CTD, aa 461-927) (S. cerevisiae, UniProt Q01454 461-927); assay: negative-stain single-particle electron microscopy
T1 sequence: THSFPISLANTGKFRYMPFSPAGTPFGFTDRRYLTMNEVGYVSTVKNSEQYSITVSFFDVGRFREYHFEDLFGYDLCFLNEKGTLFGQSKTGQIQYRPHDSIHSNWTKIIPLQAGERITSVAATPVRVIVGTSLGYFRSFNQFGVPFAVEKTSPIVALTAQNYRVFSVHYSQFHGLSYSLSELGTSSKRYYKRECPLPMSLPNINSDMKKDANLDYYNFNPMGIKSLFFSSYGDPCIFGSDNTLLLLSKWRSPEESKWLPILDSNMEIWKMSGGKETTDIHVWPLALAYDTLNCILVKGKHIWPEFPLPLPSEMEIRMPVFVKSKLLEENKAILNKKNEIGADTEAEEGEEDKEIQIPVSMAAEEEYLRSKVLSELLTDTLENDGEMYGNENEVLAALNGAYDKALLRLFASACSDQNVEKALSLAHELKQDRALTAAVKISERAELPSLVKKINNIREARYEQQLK

[3] = Multi-angle laser scattering; assay type: physicochemical, yeast (S. cerevisiae); settings: size exclusion chromatography - MALS
Outline: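 Recombinant His-tagged full-length yeast Ctf4, expressed in E. coli BL21(DE3)-CodonPlus (1 mM IPTG, 37°C, 2 h), purified by Ni-NTA, Mono Q ion exchange and Superdex 200 gel filtration. About 100 μg loaded onto an HPLC size-exclusion column equilibrated in 150 mM NaCl, 20 mM Tris pH 8.0, 1 mM DTT. Eluate read by 8-angle light scattering and refractive index detectors.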

[4] = Native mass spectrometry, oligomeric state; assay type: physicochemical, yeast (S. cerevisiae); settings: nano-electrospray, 500 mM ammonium acetate
[5] = target: the molecule itself; assay: SEC-MALS
[6] = target: T2, fluorescein-labelled yeast Sld5 peptide (1-19) (S. cerevisiae); assay: fluorescence polarisation
T2 peptide: fluorescein-MDINIDDILAELDKETTAV

Molecule | Ctf4 - GINS interaction [1] | stoichiometry N [2] | oligomeric state in solution (MALS) [3] | oligomeric state in solution (native mass spectrometry) [4] | stoichiometry N [5] | fold tighter association than the Pol1 motif [6]
B1 | dependent upon the unstructured tail at the N-terminus of the Sld5 subunit of GINS | 1 copies of GINS per Ctf4CTD trimer and 2 copies of GINS per Ctf4CTD trimer and 3 copies of GINS per Ctf4CTD trimer | – | – | – | –
B2 | – | – | stable trimer in solution | stable trimer in solution | 3 | ~5 fold
